Measurements published in PubChem BioAssay AID504516 (Sanford-Burnham Center for Chemical Genomics, 2011).
Active and inactive are the calls of the source.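 How the source made its calls: active means IC50 at or below 20 µM; inactive means the rest.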

system: Jurkat NF-kB luciferase, PMA/ionomycin, luminescence 16 h; assay: inhibitors of PMA/ionomycin-driven NF-kB luciferase in Jurkat – cell-based, luminescence, counter-screen for B-cell antigen receptor NF-kB inhibitors, SAR follow-up (AID 504516)
Procedure, shortened: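 Material: Jurkat T cells with NF-kB-driven luciferase reporter; amount: 8000 cells/well; doses: compound concentration series; schedule: 1 h compound pre-incubation, 16 h agonist exposure, 37 °C; measured by: luciferase luminescence with SteadyGlo reagent; benchmarks: DMSO-only and no-agonist wells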

Row | SMILES | IC50
1 | CCc1ccc(-c2nc(CSCC(=O)NCc3ccco3)c(C)o2)cc1 | > 79 µM (inactive)
2 | CCOc1ccccc1-c1nc(CSCC(=O)O)c(C)o1 | > 79 µM (inactive)
3 | COc1cccc(-c2cc(=O)c3cc(NC(=O)c4ccc(N(C)C)cc4)ccc3[nH]2)c1 | > 79 µM (inactive)
4 | CCOc1ccccc1-c1nc(CSCC(=O)NC2CC2)c(C)o1 | > 79 µM (inactive)
5 | C#CCNC(=O)CSCc1nc(-c2ccc(OCC)cc2)oc1C | > 79 µM (inactive)
6 | CCOc1ccc(-c2nc(CSCC(=O)NCC3CC3)c(C)o2)cc1 | 20.9 µM (inactive)
7 | CCNC(=O)CCc1nc(-c2cccc(F)c2)no1 | > 79 µM (inactive)
8 | CCOc1ccc(-c2nc(CSCC(=O)O)c(C)o2)cc1 | < 0.15 µM
9 | CCc1ccc(-c2nc(CSCC(=O)NC3CC3)c(-c3ccccc3)o2)cc1 | 72.8 µM (inactive)
10 | CNC(=O)CCc1nc(-c2ccc(C(C)C)cc2)no1 | > 79 µM (inactive)
11 | CCC(C)NC(=O)CCc1nc(-c2ccccc2)no1 (stereo not drawn) | > 79 µM (inactive)
12 | CNC(=O)CCc1nc(-c2ccccc2)no1 | > 79 µM (inactive)
13 | CCCCOc1ccc(-c2nc(CSCC(=O)NCc3ccco3)c(C)o2)cc1 | > 79 µM (inactive)
14 | COc1ccc(C(=O)Nc2ccc3[nH]c(-c4cccc(OC)c4)cc(=O)c3c2)cc1 | > 79 µM (inactive)
15 | CCCOc1ccc(-c2nc(CSCC(=O)O)c(C)o2)cc1 | < 0.15 µM
16 | CCCOc1ccc(-c2nc(CSCC(=O)NCc3ccco3)c(C)o2)cc1 | > 79 µM (inactive)
17 | CCc1ccc(-c2nc(CSCC(=O)NC3CC3)c(C)o2)cc1 | > 79 µM (inactive)
18 | CCOc1ccc(-c2noc(CCC(=O)O)n2)cc1 | 9.25 µM
19 | Cc1oc(-c2ccccc2)nc1CSCC(=O)NCc1ccco1 | > 79 µM (inactive)
20 | CCCOc1ccc(-c2nc(CSCC(=O)NC3CC3)c(C)o2)cc1 | > 79 µM (inactive)
21 | Cc1oc(-c2ccc(C(F)(F)F)cc2)nc1CSCC(=O)O | 0.52 µM
22 | Cc1oc(-c2ccccc2)nc1CSCC(=O)NC1CC1 | > 79 µM (inactive)
23 | CCOc1ccc(-c2nc(CSCC(N)=O)c(C)o2)cc1 | > 79 µM (inactive)
24 | CCNC(=O)CCc1nc(-c2ccccc2C)no1 | > 79 µM (inactive)
25 | CC(C)c1ccc(-c2noc(CCC(=O)NC(C)(C)C)n2)cc1 | 15.2 µM
26 | CCOc1cccc(-c2nc(CSCC(=O)NC3CC3)c(C)o2)c1 | > 79 µM (inactive)

Row | SMILES | IC50
27 | CCOc1ccc(-c2nc(CSCC(=O)N(C)C)c(C)o2)cc1 | > 79 µM (inactive)
28 | CCCCOc1ccc(-c2nc(CSCC(=O)O)c(C)o2)cc1 | < 0.15 µM
29 | CCN(CC)C(=O)CCc1nc(-c2ccc(C(C)(C)C)cc2)no1 | 16.4 µM
30 | COc1ccc(-c2nc(CSCC(=O)NC3CC3)c(C)o2)cc1 | > 79 µM (inactive)
31 | CC(C)(C)c1ccc(-c2noc(CCC(=O)O)n2)cc1 | 0.2 µM
32 | CCc1ccc(-c2noc(CCC(=O)NC)n2)cc1 | > 79 µM (inactive)
33 | CCNC(=O)CCc1nc(-c2ccc(OCC)cc2)no1 | > 79 µM (inactive)
34 | CCCCc1ccc(-c2noc(CCC(=O)NC(C)(C)C)n2)cc1 | 1.62 µM
35 | CCc1ccc(-c2noc(CCC(=O)NC3CC3)n2)cc1 | > 79 µM (inactive)
36 | CCOc1ccc(-c2nc(CSCC(=O)NC)c(C)o2)cc1 | > 79 µM (inactive)
37 | CCNC(=O)CCc1nc(-c2ccc(C(C)C)cc2)no1 | > 79 µM (inactive)
38 | COc1cccc(-c2cc(=O)c3cc(NC(=O)c4ccccc4)ccc3[nH]2)c1 | > 79 µM (inactive)
39 | CCOc1ccc(-c2nc(CSCC(=O)NC3CC3)c(C)o2)cc1 | > 79 µM (inactive)
40 | CCNC(=O)CCc1nc(-c2ccc(CC)cc2)no1 | > 79 µM (inactive)
41 | CN(C)C(=O)CCc1nc(-c2ccc(C(C)(C)C)cc2)no1 | 71.3 µM (inactive)
42 | CCNC(=O)CCc1nc(-c2ccc(C(C)(C)C)cc2)no1 | > 79 µM (inactive)
43 | CCc1ccc(-c2noc(CCC(=O)NC(C)CC)n2)cc1 (stereo not drawn) | > 79 µM (inactive)
44 | CC(C)Nc1ccc(C(CC(=O)O)NC(=O)c2ccccc2)cc1[N+](=O)[O-] (stereo not drawn) | > 79 µM (inactive)
45 | CC(C)(C)c1ccc(-c2noc(CCC(N)=O)n2)cc1 | 0.19 µM
46 | O=C(O)CCc1nc(-c2ccccc2)no1 | > 79 µM (inactive)
47 | CCCCc1ccc(-c2noc(CCC(=O)NC3CC3)n2)cc1 | 1.25 µM
48 | CCOc1ccc(-c2nc(CSCC(=O)NCc3ccco3)c(C)o2)cc1 | 25.4 µM (inactive)
49 | COC(=O)CCc1nc(-c2ccc(C(C)(C)C)cc2)no1 | < 0.16 µM
50 | Cc1oc(-c2ccc(OC(F)(F)F)cc2)nc1CSCC(=O)NC1CC1 | > 79 µM (inactive)
51 | CCNC(=O)CCc1nc(-c2cccc(C)c2)no1 | > 79 µM (inactive)
52 | Cc1ccc(-c2nc(CSCC(=O)NCc3ccco3)c(C)o2)cc1 | > 79 µM (inactive)

Row | SMILES | IC50
53 | CCc1ccc(-c2noc(CCC(=O)NC(C)(C)C)n2)cc1 | > 79 µM (inactive)
54 | CCCCc1ccc(-c2noc(CCC(=O)NC(C)CC)n2)cc1 (stereo not drawn) | 0.41 µM
55 | CCC(C)NC(=O)CCc1nc(-c2ccc(C(C)(C)C)cc2)no1 (stereo not drawn) | > 79 µM (inactive)
56 | CCOc1ccc(-c2nc(CSCC(=O)NC(C)(C)C)c(C)o2)cc1 | 10.8 µM
57 | CC(C)(C)NC(=O)CCc1nc(-c2ccccc2)no1 | > 79 µM (inactive)
58 | CCCCc1ccc(-c2noc(CCC(=O)NCC)n2)cc1 | > 79 µM (inactive)
59 | COc1ccc(-c2nc(CSCC(=O)NCc3ccco3)c(C)o2)cc1 | > 79 µM (inactive)
60 | CCOC(=O)CC(NC(=O)c1ccc(Br)cc1)c1ccc(F)c([N+](=O)[O-])c1 (stereo not drawn) | 42.7 µM (inactive)
61 | CCOc1ccc(-c2nc(CSCC(=O)NC3CC3)c(-c3ccccc3)o2)cc1 | 54.6 µM (inactive)
62 | CCOc1ccc(-c2nc(CSCC(=O)N3CCOCC3)c(C)o2)cc1 | > 79 µM (inactive)
63 | CCNC(=O)CCc1nc(-c2ccccc2)no1 | > 79 µM (inactive)
64 | CC(C)(C)c1ccc(-c2noc(CCC(=O)NC3CC3)n2)cc1 | 58.7 µM (inactive)
65 | CCOc1ccc(-c2nc(CSCC(=O)NC3CCC3)c(C)o2)cc1 | 26.4 µM (inactive)
66 | Cc1oc(-c2ccc(C(F)(F)F)cc2)nc1CSCC(=O)NC1CC1 | > 79 µM (inactive)
67 | CCCCOc1ccc(-c2nc(CSCC(=O)NC3CC3)c(C)o2)cc1 | > 79 µM (inactive)
68 | CCNC(=O)CCc1nc(-c2ccccc2Cl)no1 | > 79 µM (inactive)
69 | CCCCc1ccc(-c2noc(CCC(=O)NC)n2)cc1 | > 79 µM (inactive)
70 | Cc1ccc(-c2nc(CSCC(=O)NC3CC3)c(C)o2)cc1 | > 79 µM (inactive)
71 | CCNC(=O)CCc1nc(-c2c(Cl)cccc2Cl)no1 | > 79 µM (inactive)
72 | CCC(C)NC(=O)CCc1nc(-c2ccc(C(C)C)cc2)no1 (stereo not drawn) | > 79 µM (inactive)
73 | Cc1oc(-c2ccc(OC(F)(F)F)cc2)nc1CSCC(=O)O | 0.22 µM
74 | O=C(CCc1nc(-c2ccccc2)no1)NC1CC1 | > 79 µM (inactive)
75 | CC(C)(C)c1ccc(-c2noc(CCC(=O)NC3CCC3)n2)cc1 | 0.94 µM
76 | CNC(=O)CCc1nc(-c2ccc(C(C)(C)C)cc2)no1 | > 79 µM (inactive)
77 | CC(C)c1ccc(-c2noc(CCC(=O)NC3CC3)n2)cc1 | > 79 µM (inactive)
78 | CCNC(=O)CCc1nc(-c2cccc(OC)c2)no1 | > 79 µM (inactive)
